Measured values: ChEMBL document CHEMBL1139743, “Synthesis and antihyperlipidemic activity of novel glycosyl fructose derivatives” (2006)

How the values were obtained:
Assay type in all cases: functional, Mesocricetus auratus
[1] = test system: Syrian golden hamster; assay: Antihyperlipidemic activity measured by glycerol level in golden syrian hamster at 100 mg/kg, po
How it was run: (§1)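 High-fat-diet hyperlipidemic male golden Syrian hamsters (120–130 g, n=8 per group) were dosed orally in water vehicle on days 4–10; water-only HFD hamsters served as controls. On day 10, nonfasted blood was drawn into tubes containing 120 µL NaF (4.5 mg/mL) and chilled to 0 C for 15 min. Glycerol and free fatty acids were assayed in this NaF plasma on a clinical chemistry analyser.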

[2] = test system: Syrian golden hamster; assay: Antihyperlipidemic activity measured by decrease in triglyceride level in golden syrian hamster at 100 mg/kg, po relative to control; set-up: scale not given: the % may be the effect or the level left
How it was run: (§2)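 Male golden Syrian hamsters (120–130 g), 8 per group, made hyperlipidemic on high fat diet with free access to diet and water throughout. Compound given orally in water from day 4 to day 10 (7 days); HFD hamsters given water only served as controls. On day 10, blood from nonfasted animals was drawn and cooled to 0 C for 15 min. Triglycerides, total cholesterol and HDL cholesterol were measured the same day in plasma without NaF using enzymatic kits.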

[3] = test system: Syrian golden hamster; assay: Antihyperlipidemic activity measured by free fatty acid level in golden syrian hamster at 100 mg/kg, po; how it was run: as §1
[4] = test system: Syrian golden hamster; assay: Antihyperlipidemic activity measured by cholesterol level in golden syrian hamster at 100 mg/kg, po; how it was run: as §2
[5] = test system: Syrian golden hamster; assay: Antihyperlipidemic activity measured by increase in glycerol level in golden syrian hamster at 100 mg/kg, po relative to control; how it was run: as §1
[6] = test system: Syrian golden hamster; assay: Antihyperlipidemic activity measured by decrease in cholesterol level in golden syrian hamster at 100 mg/kg, po relative to control; set-up: scale not given: the % may be the effect or the level left; how it was run: as §2
[7] = test system: Syrian golden hamster; assay: Antihyperlipidemic activity measured by increase in HDL/total cholesterol ratio in golden syrian hamster at 100 mg/kg, po relative to control; how it was run: as §2
[8] = test system: Syrian golden hamster; assay: Antihyperlipidemic activity measured by HDL/total cholesterol ratio in golden syrian hamster at 100 mg/kg, po; how it was run: as §2
[9] = test system: Syrian golden hamster; assay: Antihyperlipidemic activity measured by HDL level in golden syrian hamster at 100 mg/kg, po; how it was run: as §2
[10] = test system: Syrian golden hamster; assay: Antihyperlipidemic activity measured by increase in free fatty acid level in golden syrian hamster at 100 mg/kg, po relative to control; how it was run: as §1
[11] = test system: Syrian golden hamster; assay: Antihyperlipidemic activity measured by triglyceride level in golden syrian hamster at 100 mg/kg, po; how it was run: as §2
[12] = test system: Syrian golden hamster; assay: Antihyperlipidemic activity measured by HDL/total cholesterol ratio in golden syrian hamster at 25 mg/kg; how it was run: as §2
[13] = test system: Syrian golden hamster; assay: Antihyperlipidemic activity measured by decrease in HDL/total cholesterol ratio in golden syrian hamster at 25 mg/kg relative to control; set-up: scale not given: the % may be the effect or the level left; how it was run: as §2
[14] = test system: Syrian golden hamster; assay: Antihyperlipidemic activity measured by decrease in HDL level in golden syrian hamster at 25 mg/kg relative to control; set-up: scale not given: the % may be the effect or the level left; how it was run: as §2
[15] = test system: Syrian golden hamster; assay: Antihyperlipidemic activity measured by decrease in triglyceride level in golden syrian hamster at 25 mg/kg relative to control; set-up: scale not given: the % may be the effect or the level left; how it was run: as §2
[16] = test system: Syrian golden hamster; assay: Antihyperlipidemic activity measured by decrease in glycerol level in golden syrian hamster at 25 mg/kg relative to control; set-up: scale not given: the % may be the effect or the level left; how it was run: as §1
[17] = test system: Syrian golden hamster; assay: Antihyperlipidemic activity measured by triglyceride level in golden syrian hamster at 25 mg/kg; how it was run: as §2
[18] = test system: Syrian golden hamster; assay: Antihyperlipidemic activity measured by decrease in free fatty acid level in golden syrian hamster at 25 mg/kg relative to control; set-up: scale not given: the % may be the effect or the level left; how it was run: as §1
[19] = test system: Syrian golden hamster; assay: Antihyperlipidemic activity measured by HDL level in golden syrian hamster at 25 mg/kg; how it was run: as §2
[20] = test system: Syrian golden hamster; assay: Antihyperlipidemic activity measured by cholesterol level in golden syrian hamster at 25 mg/kg; how it was run: as §2
[21] = test system: Syrian golden hamster; assay: Antihyperlipidemic activity measured by free fatty acid level in golden syrian hamster at 25 mg/kg; how it was run: as §1
[22] = test system: Syrian golden hamster; assay: Antihyperlipidemic activity measured by increase in HDL level in golden syrian hamster at 100 mg/kg, po relative to control; how it was run: as §2
[23] = test system: Syrian golden hamster; assay: Antihyperlipidemic activity measured by decrease in cholesterol level in golden syrian hamster at 25 mg/kg relative to control; set-up: scale not given: the % may be the effect or the level left; how it was run: as §2
[24] = test system: Syrian golden hamster; assay: Antihyperlipidemic activity measured by glycerol level in golden syrian hamster at 25 mg/kg; how it was run: as §1
[25] = test system: Syrian golden hamster; assay: Antihyperlipidemic activity measured by decrease in glycerol level in golden syrian hamster at 100 mg/kg, po relative to control; set-up: scale not given: the % may be the effect or the level left; how it was run: as §1
[26] = test system: Syrian golden hamster; assay: Antihyperlipidemic activity measured by decrease in free fatty acid level in golden syrian hamster at 100 mg/kg, po relative to control; set-up: scale not given: the % may be the effect or the level left; how it was run: as §1
[27] = test system: Syrian golden hamster; assay: Antihyperlipidemic activity measured by increase in cholesterol level in golden syrian hamster at 100 mg/kg, po relative to control; how it was run: as §2
[28] = test system: Syrian golden hamster; assay: Antihyperlipidemic activity measured by increase in triglyceride level in golden syrian hamster at 100 mg/kg, po relative to control; how it was run: as §2

SMILES	Activity [1] [mM]	Activity [2] [%]	Activity [3] [µM]	Activity [4] [mM]	Activity [5] [%]	Activity [6] [%]	Activity [7] [%]	Ratio [8]	Activity [9] [mM]	Activity [11] [mM]	Activity [22] [%]	Activity [25] [%]	Activity [26] [%]	Activity [27] [%]	other results
OC[C@H]1O[C@](O)(CO)[C@@H](O[C@@H]2OC[C@@H](O)[C@@H](O)[C@H]2O)[C@@H]1O	0.99	9	924.84	8.9	18	23	31	0.35	3.14	13.09					Activity [10]: 28%
OC[C@H]1O[C@](O)(CO)[C@@H](O[C@@H]2O[C@H](CO)[C@@H](O[C@@H]3O[C@H](CO)[C@@H](O)[C@H](O)[C@H]3O)[C@H](O)[C@H]2O)[C@@H]1O	0.81	58	726.03	9.79		15	29	0.34	3.4	6.09	10	4			Ratio [12]: 0.24; Activity [13]: 11%; Activity [14]: 15%; Activity [15]: 29%; Activity [16]: 8%; Activity [17]: 10.23 mM; Activity [18]: 10%; Activity [19]: 2.64 mM; Activity [20]: 10.97 mM; Activity [21]: 0.648 mM; Activity [23]: 5%; Activity [24]: 0.77 mM
OC[C@H]1O[C@](O)(CO)[C@@H](O[C@@H]2OC[C@@H](O)[C@H](O)[C@H]2O)[C@@H]1O	0.61	30	692.34	12				0.27	3.26	10.08	5	28	4		
OC[C@H]1O[C@](O)(CO)[C@@H](O[C@H]2O[C@H](CO)[C@@H](O)[C@H](O)[C@@H]2O)[C@@H]1O	0.66	29	510.7	15.26			5	0.28	4.33	10.16	40	21	30	32	
OC[C@H]1O[C@](O)(CO)[C@@H](O[C@H]2OC[C@@H](O)[C@@H](O)[C@@H]2O)[C@@H]1O	1		708.69	12.04	19		7	0.29	3.49	15.26	13			4	Activity [28]: 6%
